Laboratory results as given in ChEMBL document CHEMBL3286205, “Optimization of diaryl amine derivatives as kinesin spindle protein inhibitors” (Bioorg Med Chem, 2014).
Converted amounts (≈) assume the structure as drawn.

Tests used:
[1] = Thermodynamic solubility of the compound in 1/15 M phosphate buffer at pH 7.4 after 48 hrs by HPLC analysis; assay type: physicochemical; details: read-out: Therm_solubility
Method in brief: (§1)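 Solid compound in 1.0 mL of 1/15 M phosphate buffer (pH 7.4) was shaken 48 h at 25 °C and filtered. m-Cresol internal standard was added (0.05 mg/mL final), the sample diluted in DMF and run on HPLC with UV at 254 nm. Concentration came from the sample/standard peak-area ratio against a calibration curve, corrected for dilution.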

[2] = Thermodynamic solubility of the compound in 50% EtOH/1/15 M phosphate buffer at pH 7.4 after 48 hrs by HPLC analysis; assay type: physicochemical; details: read-out: Therm_solubility
Method in brief: as §1, with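 “0.5” for “1.0”, “7.4) plus 0.5 mL EtOH” for “7.4)”, “analysed by HPLC-UV” for “run on HPLC with UV”, “the” for “the sample/standard”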

[3] = molecular target: T1, Kinesin-like protein KIF11 (Homo sapiens, UniProt P52732); experiment: Inhibition of C-terminal His-tagged KSP ATPase motor domain (unknown origin) expressed in bacteria incubated for 30 mins prior to ATP addition measured after 15 mins by luminescence assay
T1 sequence (P52732 whole entry): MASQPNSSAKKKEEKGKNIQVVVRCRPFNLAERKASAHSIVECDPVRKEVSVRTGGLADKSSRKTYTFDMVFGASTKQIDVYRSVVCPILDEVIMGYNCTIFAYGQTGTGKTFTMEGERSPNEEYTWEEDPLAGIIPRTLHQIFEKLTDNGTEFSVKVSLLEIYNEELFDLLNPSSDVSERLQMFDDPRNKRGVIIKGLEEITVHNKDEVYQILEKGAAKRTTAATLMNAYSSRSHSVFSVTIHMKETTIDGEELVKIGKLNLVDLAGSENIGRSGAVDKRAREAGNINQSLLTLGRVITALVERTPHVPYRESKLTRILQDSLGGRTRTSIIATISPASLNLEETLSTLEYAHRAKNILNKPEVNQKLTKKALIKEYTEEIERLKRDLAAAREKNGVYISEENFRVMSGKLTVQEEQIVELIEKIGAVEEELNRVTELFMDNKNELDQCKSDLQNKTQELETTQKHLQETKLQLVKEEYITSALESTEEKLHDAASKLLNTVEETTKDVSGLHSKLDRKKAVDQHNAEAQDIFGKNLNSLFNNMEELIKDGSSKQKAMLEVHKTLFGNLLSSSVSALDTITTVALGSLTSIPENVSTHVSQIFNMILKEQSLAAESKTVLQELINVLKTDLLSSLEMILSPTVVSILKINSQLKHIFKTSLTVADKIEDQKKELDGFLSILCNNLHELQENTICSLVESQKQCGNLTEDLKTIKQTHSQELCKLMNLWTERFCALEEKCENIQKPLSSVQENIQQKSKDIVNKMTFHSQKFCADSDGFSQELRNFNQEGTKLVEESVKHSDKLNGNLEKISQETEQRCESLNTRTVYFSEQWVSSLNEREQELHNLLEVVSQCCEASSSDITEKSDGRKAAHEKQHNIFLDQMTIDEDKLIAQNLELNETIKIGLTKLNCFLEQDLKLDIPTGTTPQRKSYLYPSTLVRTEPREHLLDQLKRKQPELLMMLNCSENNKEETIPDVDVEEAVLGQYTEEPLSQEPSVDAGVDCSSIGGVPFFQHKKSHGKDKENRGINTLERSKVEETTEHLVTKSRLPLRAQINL

HCT-116 = experiment: Antiproliferative activity against human HCT116 cells assessed as growth inhibition after 72 hrs by MTS assay; assay type: functional, cell-based; details: HCT-116, 72 h
Method in brief: (§2)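 Media with 10% FBS at 37 °C, 5% CO2: A549 in DMEM (500 cells/well), HCT-116 in McCoy's 5A and MCF-7 in EMEM (5000 cells/well each). Cells settled 6 h, then got graded compound concentrations (0.1% final DMSO) for 72 h. After washing into phenol-red-free medium (1 h), MTS was added for 40 min and A490 read. IC50 came from mean inhibition rates of ≥3 experiments.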

A549 = experiment: Antiproliferative activity against human A549 cells assessed as growth inhibition after 72 hrs by MTS assay; assay type: functional, cell-based; details: A549, 72 h; method in brief: as §2
MCF7 = experiment: Antiproliferative activity against human MCF7 cells assessed as growth inhibition after 72 hrs by MTS assay; assay type: functional, cell-based; details: MCF7, 72 h; method in brief: as §2
[4] = Retention time of the compound by HPLC analysis; assay type: physicochemical
Method in brief: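 Reverse-phase C18 HPLC (4.6 × 250 mm), eluted with a linear 30–70% MeCN gradient over 40 min in 0.1% TFA.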

Row | Compound | IC50 [3] [µM] | further results
1 | FC(F)(F)c1ccc2c(c1)[nH]c1ccccc12 | – | solubility thermodynamic at 48 h [1]: < 0.001 mg/mL; solubility thermodynamic at 48 h [2]: 0.424 mg/mL (≈ 1800 µM)
2 | FC(F)(F)c1ccc2c(c1)[nH]c1cnccc12 | – | solubility thermodynamic at 48 h [1]: < 0.001 mg/mL; solubility thermodynamic at 48 h [2]: 0.472 mg/mL (≈ 2000 µM)
3 | FC(F)(F)c1ccc2c(c1)[nH]c1ccncc12 | – | solubility thermodynamic at 48 h [1]: 0.00316 mg/mL (≈ 13.4 µM); solubility thermodynamic at 48 h [2]: 1.76 mg/mL (≈ 7450 µM)
4 | FC(F)(F)c1cccc(Nc2cccnc2)c1 | 7 | solubility thermodynamic at 48 h [1]: 0.0108 mg/mL (≈ 45.3 µM); solubility thermodynamic at 48 h [2]: 14.3 mg/mL (≈ 60000 µM)
5 | FC(F)(F)c1cccc(Nc2ccncc2)c1 | > 6.3 | solubility thermodynamic at 48 h [1]: 0.264 mg/mL (≈ 1110 µM); solubility thermodynamic at 48 h [2]: 24 mg/mL (≈ 101000 µM)
6 | O=[N+]([O-])c1cccc(Nc2cccc(C(F)(F)F)c2)c1 | > 6.3 | –
7 | Nc1cccc(Nc2cccc(C(F)(F)F)c2)c1 | > 6.3 | –
8 | NC(=O)Nc1cccc(Nc2cccc(C(F)(F)F)c2)c1 | > 6.3 | –
9 | O=[N+]([O-])c1ccc(Nc2cccc(C(F)(F)F)c2)cc1 | 3.2 | –
10 | Nc1ccc(Nc2cccc(C(F)(F)F)c2)cc1 | > 6.3 | –
11 | O=C1CCc2cc(Oc3cccc(C(F)(F)F)c3)ccc2N1 | 2 | –
12 | O=C1CCc2cc(Sc3cccc(C(F)(F)F)c3)ccc2N1 | > 6.3 | –
13 | O=C1CCc2cc(Oc3ccc(C(F)(F)F)cc3)ccc2N1 | > 6.3 | –
14 | O=C1CCc2cc(Sc3ccc(C(F)(F)F)cc3)ccc2N1 | > 6.3 | –
15 | O=C1CCc2cc(Nc3ccccc3C(F)(F)F)ccc2N1 | > 6.3 | –
16 | O=C1CCc2cc(Nc3ccccc3)ccc2N1 | > 6.3 | –
17 | O=C1CCc2cc(Nc3cc(C(F)(F)F)cc(C(F)(F)F)c3)ccc2N1 | > 6.3 | –

Row | Compound | IC50 [3] [µM] | further results
18 | O=C1CCc2cc(Nc3cccc(-c4ccccc4)c3)ccc2N1 | > 6.3 | –
19 | O=C1CCc2cc(Nc3cccc(Oc4ccccc4)c3)ccc2N1 | > 6.3 | –
20 | COc1cccc(Nc2ccc3c(c2)CCC(=O)N3)c1 | > 6.3 | –
21 | O=C1CCc2cc(Nc3cccc(OC(F)(F)F)c3)ccc2N1 | 1.2 | –
22 | O=C1CCc2cc(Nc3cccc(O)c3)ccc2N1 | > 6.3 | –
23 | Nc1cccc(Nc2ccc3c(c2)CCC(=O)N3)c1 | > 6.3 | –
24 | COC(=O)c1cccc(Nc2ccc3c(c2)CCC(=O)N3)c1 | > 6.3 | –
25 | O=C1CCc2cc(Nc3cccc(C(=O)O)c3)ccc2N1 | > 6.3 | –
26 | O=C1CCc2ccc(Nc3cccc(C(F)(F)F)c3)cc2N1 | > 6.3 | –
27 | O=C1COc2ccc(Nc3cccc(C(F)(F)F)c3)cc2N1 | > 6.3 | –
28 | O=c1ccc2ccc(Nc3cccc(C(F)(F)F)c3)cc2[nH]1 | 4.6 | –
29 | O=C1CCc2c(cccc2Nc2cccc(C(F)(F)F)c2)N1 | > 6.3 | –
30 | O=C1Cc2cc(Nc3cccc(C(F)(F)F)c3)ccc2N1 | 3.6 | –
31 | O=c1[nH]c2ccc(Nc3cccc(C(F)(F)F)c3)cc2o1 | > 6.3 | –
32 | CN1C(=O)CCc2cc(Nc3cccc(C(F)(F)F)c3)ccc21 | > 6.3 | –
33 | O=C1CCc2cc(Nc3cccc(C(F)(F)F)c3)c(F)cc2N1 | 0.92 | –

The next lines start with results.

Row | IC50 [3] [µM] | Compound | further results
34 | 0.27 | Nc1ccc2c(c1)[nH]c1cc(C(F)(F)F)ccc12 | –
35 | 0.085 | CC(=O)Nc1ccc2c(c1)[nH]c1cc(C(F)(F)F)ccc12 | –
36 | 0.043 | O=[N+]([O-])c1ccc2[nH]c3cc(C(F)(F)F)ccc3c2c1 | –
37 | 0.55 | Nc1ccc2[nH]c3cc(C(F)(F)F)ccc3c2c1 | –
38 | 0.39 | NC(=O)Nc1ccc(Nc2cccc(C(F)(F)F)c2)cc1 | –
39 | 0.045 | O=C1CCc2cc(Nc3cccc(C(F)(F)F)c3)ccc2N1 | solubility thermodynamic at 48 h [1]: < 0.001 mg/mL; IC50 (HCT-116): 8.9 µM; solubility thermodynamic at 48 h [2]: 1.8 mg/mL (≈ 5880 µM); IC50 (A549): 4.2 µM; IC50 (MCF7): 11 µM; Retention_time [4]: 24.4 min
40 | 0.33 | O=C1CCc2cc(Nc3ccc(C(F)(F)F)cc3)ccc2N1 | –
41 | 0.81 | CCc1cccc(Nc2ccc3c(c2)CCC(=O)N3)c1 | –
42 | 0.43 | CC(C)c1cccc(Nc2ccc3c(c2)CCC(=O)N3)c1 | –
43 | 0.16 | CC(C)(C)c1cccc(Nc2ccc3c(c2)CCC(=O)N3)c1 | –
44 | 0.44 | O=C1CCc2cc(Nc3cccc([N+](=O)[O-])c3)ccc2N1 | –
45 | 0.068 | O=C1CCc2cc(Nc3cc(C(F)(F)F)ccn3)ccc2N1 | solubility thermodynamic at 48 h [1]: 0.00612 mg/mL (≈ 19.9 µM); IC50 (HCT-116): 4.4 µM; solubility thermodynamic at 48 h [2]: 3.51 mg/mL (≈ 11400 µM); IC50 (A549): 2.5 µM; IC50 (MCF7): 8 µM; Retention_time [4]: 7 min
46 | 0.81 | O=c1[nH]c2ccc(Nc3cccc(C(F)(F)F)c3)cc2s1 | –
47 | 0.29 | O=C1COc2cc(Nc3cccc(C(F)(F)F)c3)ccc2N1 | –
48 | 0.051 | O=C1CSc2cc(Nc3cccc(C(F)(F)F)c3)ccc2N1 | solubility thermodynamic at 48 h [1]: < 0.001 mg/mL; IC50 (HCT-116): 6.8 µM; solubility thermodynamic at 48 h [2]: 1.7 mg/mL (≈ 5240 µM); IC50 (A549): 4.1 µM; IC50 (MCF7): 6.5 µM; Retention_time [4]: 28.2 min
49 | 0.19 | FC(F)(F)c1cccc(Nc2ccc3c(c2)CCC(=S)N3)c1 | –
50 | 0.05 | O=C1CCCc2cc(Nc3cccc(C(F)(F)F)c3)ccc2N1 | solubility thermodynamic at 48 h [1]: < 0.001 mg/mL; IC50 (HCT-116): 5.7 µM; solubility thermodynamic at 48 h [2]: 7.39 mg/mL (≈ 23100 µM); IC50 (A549): 4.5 µM; IC50 (MCF7): 3.9 µM; Retention_time [4]: 27 min
51 | 0.43 | O=C1CCc2cc(Nc3cccc(C(F)(F)F)c3)cc(F)c2N1 | –
52 | 0.035 | O=C1CSc2cc(Nc3cc(C(F)(F)F)ccn3)ccc2N1 | solubility thermodynamic at 48 h [1]: 0.00111 mg/mL (≈ 3.41 µM); IC50 (HCT-116): 2.6 µM; solubility thermodynamic at 48 h [2]: 0.669 mg/mL (≈ 2060 µM); IC50 (A549): 1.5 µM; IC50 (MCF7): 2.8 µM; Retention_time [4]: 13.8 min
53 | 0.05 | O=C1CCCc2cc(Nc3cc(C(F)(F)F)ccn3)ccc2N1 | solubility thermodynamic at 48 h [1]: 0.00807 mg/mL (≈ 25.1 µM); IC50 (HCT-116): 6.5 µM; solubility thermodynamic at 48 h [2]: 4.82 mg/mL (≈ 15000 µM); IC50 (A549): 5 µM; IC50 (MCF7): 9.1 µM; Retention_time [4]: 10.8 min
